The values below come from ChEMBL document CHEMBL1127512 (J Med Chem, 1994).

Experiment [1] has as its target Kappa-type opioid receptor (Cavia porcellus) (UniProt P41144). The experiment can be described thus: (§1) Inhibitory concentration was tested on electrically stimulated guinea pig ileal longitudinal muscle using ethylketazocine as kappa opioid receptor agonist at 100 nM of the compound. Type of experiment: functional. The method, boiled down:
(§2)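 Electrically stimulated guinea pig ileal longitudinal muscle (ethylketazocine, morphine) and mouse vas deferens (DADLE). Antagonist 100 nM preincubated 15 min before standard agonist testing. IC50 ratio = agonist IC50 with antagonist divided by control agonist IC50 in the same preparation. For the kappa line, Ke = [antagonist]/(IC50 ratio − 1).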

Experiment [2] deals with Delta-type opioid receptor (Mus musculus) (UniProt P32300). The experiment can be described thus: (§3) Inhibitory concentration was tested on electrically stimulated mouse vas deferens using DADLE as delta opioid receptor agonist at 100 nM of the compound. The class given is functional. The procedure, abridged: as §2
Chain of Delta-type opioid receptor (Mus musculus) (P32300 whole entry): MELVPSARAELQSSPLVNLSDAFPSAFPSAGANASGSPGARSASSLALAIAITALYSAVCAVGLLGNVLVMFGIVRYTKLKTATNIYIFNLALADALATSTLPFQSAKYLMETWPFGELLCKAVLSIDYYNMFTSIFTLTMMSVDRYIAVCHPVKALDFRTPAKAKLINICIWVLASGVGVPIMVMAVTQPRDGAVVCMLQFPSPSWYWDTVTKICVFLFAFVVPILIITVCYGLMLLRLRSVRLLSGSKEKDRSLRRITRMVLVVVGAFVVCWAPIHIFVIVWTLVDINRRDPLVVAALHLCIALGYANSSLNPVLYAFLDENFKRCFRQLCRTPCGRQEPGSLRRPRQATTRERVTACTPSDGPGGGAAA
The target in experiment [3] is Kappa-type opioid receptor (Cavia porcellus) (UniProt P41144). The experiment can be described thus: (§4) Selectivity ratio of kappa opioid receptor to that of delta opioid receptor.
Chain of Kappa-type opioid receptor (Cavia porcellus) (P41144 whole entry): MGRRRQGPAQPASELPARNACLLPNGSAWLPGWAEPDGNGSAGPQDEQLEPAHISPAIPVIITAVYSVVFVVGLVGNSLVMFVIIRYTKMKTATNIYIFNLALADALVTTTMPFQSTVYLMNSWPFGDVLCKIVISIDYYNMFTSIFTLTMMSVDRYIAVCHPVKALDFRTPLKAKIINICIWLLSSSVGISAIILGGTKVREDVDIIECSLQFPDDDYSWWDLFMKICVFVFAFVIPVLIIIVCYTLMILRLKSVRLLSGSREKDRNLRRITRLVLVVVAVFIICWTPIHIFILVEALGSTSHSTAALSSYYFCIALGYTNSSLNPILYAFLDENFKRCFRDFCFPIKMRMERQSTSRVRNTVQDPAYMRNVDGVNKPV
The target is the same in experiment [4]. The experiment can be described thus: (§5) Antagonist potency at a concentration of 100 nM. The class given is functional. The method, boiled down:
as §2

Experiment [5] has the same target. The experiment in a line: (§6) Selectivity ratio of kappa opioid receptor to that of mu opioid receptor.
The target of experiment [6] is Mu-type opioid receptor (Cavia porcellus) (UniProt P97266). The experiment can be described thus: (§7) Inhibitory concentration was tested on electrically stimulated guinea pig ileal longitudinal muscle using Morphine as mu opioid receptor agonist at 100 nM of the compound. Type of experiment: functional. The procedure, abridged:
as §2

The nature of experiment [7]: as §1. The class given is functional. The method, boiled down: as §2
Experiment [8] in a line: as §5. The class given is functional. The method, boiled down: as §2
Experiment [9] has as its target T1, Opioid receptors; mu & kappa (Homo sapiens) (UniProt P41145+P35372). The experiment can be described thus: Selectivity ratio of mu opioid receptor to that of kappa opioid receptor. The class given is protein assay.
Experiment [10] deals with Opioid receptors; delta & kappa. The experiment in a line: Selectivity ratio of delta opioid receptor to that of kappa opioid receptor. Type of experiment: protein assay.
The nature of experiment [11]: as §3. Type of experiment: functional. The procedure, abridged: as §2
The next experiment concerns the target Mu-type opioid receptor (Cavia porcellus, UniProt P97266). The experiment can be described thus: The binding affinity against mu-opioid receptor using [3H]- DAMGO as radioligand. The procedure, abridged:
(§8)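 Competition binding in guinea pig brain membranes against selective tritiated radioligands. Displacement of [3H]U69593 at kappa, [3H]DAMGO at mu, [3H]DPDPE at delta sites.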

Experiment [12] addresses Kappa-type opioid receptor (Cavia porcellus, UniProt P41144). The experiment can be described thus: The binding affinity on kappa-opioid receptor using [3H]- U-69,593 as radioligand. The method, boiled down:
as §8

A short description of experiment [13]: as §7. The class given is functional. The procedure, abridged: as §2
Experiment [14] has as its target T1, Opioid receptors; mu & kappa (Homo sapiens). The experiment is described as §6. The class given is protein assay.
For experiment [15], the target named is Opioid receptors; delta & kappa (Homo sapiens) (UniProt P41145+P41143). The experiment is described as §4. The class given is protein assay.
Chain of Opioid receptors; delta & kappa (Homo sapiens) (P41143 whole entry, looked up): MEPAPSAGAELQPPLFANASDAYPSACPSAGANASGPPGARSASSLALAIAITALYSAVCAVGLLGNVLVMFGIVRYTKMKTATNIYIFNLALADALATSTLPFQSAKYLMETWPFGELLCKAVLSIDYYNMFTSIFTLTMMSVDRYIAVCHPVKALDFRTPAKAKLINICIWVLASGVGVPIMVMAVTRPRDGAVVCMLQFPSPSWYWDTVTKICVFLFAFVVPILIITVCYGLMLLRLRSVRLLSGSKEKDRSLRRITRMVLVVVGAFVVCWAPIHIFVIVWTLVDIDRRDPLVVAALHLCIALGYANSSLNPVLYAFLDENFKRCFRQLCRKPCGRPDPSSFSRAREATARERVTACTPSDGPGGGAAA
Chain of Opioid receptors; delta & kappa (Homo sapiens) (P41145 whole entry, looked up): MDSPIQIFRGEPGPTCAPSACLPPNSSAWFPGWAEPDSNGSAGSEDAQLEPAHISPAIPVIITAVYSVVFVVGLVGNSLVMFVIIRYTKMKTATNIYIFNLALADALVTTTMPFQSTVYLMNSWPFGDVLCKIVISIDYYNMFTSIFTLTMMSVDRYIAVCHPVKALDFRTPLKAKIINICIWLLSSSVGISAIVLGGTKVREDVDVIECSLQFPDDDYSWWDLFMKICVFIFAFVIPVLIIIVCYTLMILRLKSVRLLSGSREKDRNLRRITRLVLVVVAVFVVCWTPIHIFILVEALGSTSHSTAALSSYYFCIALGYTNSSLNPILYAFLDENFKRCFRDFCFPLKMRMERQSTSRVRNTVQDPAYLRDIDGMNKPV

T1 sequence (P35372 whole entry, looked up): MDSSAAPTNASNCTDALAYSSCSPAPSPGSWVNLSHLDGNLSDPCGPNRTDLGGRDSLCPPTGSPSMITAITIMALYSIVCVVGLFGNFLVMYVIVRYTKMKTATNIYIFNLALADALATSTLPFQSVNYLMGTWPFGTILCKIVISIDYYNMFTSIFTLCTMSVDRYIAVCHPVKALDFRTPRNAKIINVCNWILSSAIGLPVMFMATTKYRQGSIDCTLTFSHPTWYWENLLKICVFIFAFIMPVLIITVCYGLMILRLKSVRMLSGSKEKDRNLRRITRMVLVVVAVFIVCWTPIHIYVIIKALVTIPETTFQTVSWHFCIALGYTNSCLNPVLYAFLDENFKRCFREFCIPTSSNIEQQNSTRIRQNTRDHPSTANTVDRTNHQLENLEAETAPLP
T1 sequence (P41145 whole entry, looked up): as the sequence (P41145 whole entry, looked up) above
Chain of Mu-type opioid receptor (Cavia porcellus) (P97266 whole entry): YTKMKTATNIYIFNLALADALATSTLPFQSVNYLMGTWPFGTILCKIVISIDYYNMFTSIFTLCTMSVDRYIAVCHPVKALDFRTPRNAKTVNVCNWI
Chain of Mu-type opioid receptor (P97266 whole entry): as above
Chain of Kappa-type opioid receptor (P41144 whole entry): as the sequence (P41144 whole entry) above

As to `CC(=O)N1CC[C@]23c4c5ccc(O)c4O[C@H]2c2[nH]c4c(c2C[C@@]3(O)[C@H]1C5)C[C@@]1(O)[C@H]2Cc3ccc(O)c5c3[C@@]1(CCN2CC1CC1)[C@H]4O5`, the Ratio in experiment [1] stood at 4.3; in experiment [2], 2.8; in experiment [3], 1.5; in [5], 2.4; in [6], 1.8. Besides, the Ke in [4] was found to be 30.3 nM.

As to `Oc1ccc2c3c1O[C@H]1c4[nH]c5c(c4C[C@@]4(O)[C@@H](C2)N(CCc2ccccc2)CC[C@]314)C[C@@]1(O)[C@H]2Cc3ccc(O)c4c3[C@@]1(CCN2CC1CC1)[C@H]5O4`, the Ratio in experiment [1] was 44; in [2], 2.4; in [3], 181; in [5], 24; in experiment [6], 1.8. The Ke in experiment [4] amounted to 2.4 nM.

In the case of `Oc1ccc2c3c1O[C@H]1c4[nH]c5c(c4C[C@@]4(O)[C@@H](C2)NCC[C@]314)C[C@@]1(O)[C@H]2Cc3ccc(O)c4c3[C@@]1(CCN2CC1CC1)[C@H]5O4`, the Ratio came out at 41 in experiment [1]; 8.5 in [2]; 4.8 in [3]; 22 in experiment [5]; 1.9 in experiment [6]. In experiment [4], this compound registered a Ke of 2.5 nM.

As for `NCC(=O)NCC(=O)N1CC[C@]23c4c5ccc(O)c4O[C@H]2c2[nH]c4c(c2C[C@@]3(O)[C@H]1C5)C[C@@]1(O)[C@H]2Cc3ccc(O)c5c3[C@@]1(CCN2CC1CC1)[C@H]4O5`, the Ratio in [7] was 9.6; in experiment [9] it was 3; in [10] it was above 15; in [11], 0.67; in experiment [13], 2; in experiment [14] it was 4.8. Further, the Ke in experiment [8] stood at 11.7 nM. Also, the inhibition constant Ki on Mu-type opioid receptor was 66 nM; in experiment [12], 21 nM.

In experiment [8], `Oc1ccc2c3c1O[C@H]1c4[nH]c5c(c4C[C@@]4(O)[C@@H](C2)N(CC2CC2)CC[C@]314)C[C@@]1(O)[C@H]2Cc3ccc(O)c4c3[C@@]1(CCN2CC1CC1)[C@H]5O4` displayed a Ke of 0.55 nM.

Take `N=C(N)NCCN1CC[C@]23c4c5ccc(O)c4O[C@H]2c2[nH]c4c(c2C[C@@]3(O)[C@H]1C5)C[C@@]1(O)[C@H]2Cc3ccc(O)c5c3C1(CCN2CC1CC1)[C@H]4O5`: the Ratio came out at 27 in [7]; 85 in [9]; 63 in experiment [10]; 1 in experiment [11]; 1.7 in experiment [13]; 27 in experiment [15]. Besides, the Ratio in [14] turned out to be 15. Besides, the Ke in [8] was 3.8 nM. In addition, the inhibition constant Ki on Mu-type opioid receptor stood at 50 nM; in experiment [12], 0.59 nM.

With `CCCCCN1CC[C@]23c4c5ccc(O)c4O[C@H]2c2[nH]c4c(c2C[C@@]3(O)[C@H]1C5)C[C@@]1(O)[C@H]2Cc3ccc(O)c5c3[C@@]1(CCN2CC1CC1)[C@H]4O5`, the Ratio in experiment [1] worked out at 27; in experiment [2] it was 3.1; in experiment [3], 8.7; in [5] it was 8.7; in experiment [6], 3.1. This compound also yielded a Ke in experiment [4] of 3.8 nM.

With `O=C(NCCN1CC[C@]23c4c5ccc(O)c4O[C@H]2c2[nH]c4c(c2C[C@@]3(O)C1=C5)C[C@@]1(O)[C@H]2Cc3ccc(O)c5c3[C@@]1(CCN2CC1CC1)[C@H]4O5)OCc1ccccc1`, the Ratio in [7] was found to be 26; in experiment [9] it was 194; in experiment [10] it was 325; in experiment [13], 4.5; in experiment [15], 5.7; in experiment [14], 5.7. Besides, the Ke in [8] was 4 nM.

With `CCN1CC[C@]23c4c5ccc(O)c4O[C@H]2c2[nH]c4c(c2C[C@@]3(O)[C@H]1C5)C[C@@]1(O)[C@H]2Cc3ccc(O)c5c3[C@@]1(CCN2CC1CC1)[C@H]4O5`, the Ratio came out at 22 in experiment [1]; 6.3 in experiment [2]; 3.5 in experiment [3]; 14 in experiment [5]; 1.6 in experiment [6]. The Ke in [4] amounted to 4.7 nM.

On to `NCC(=O)N1CC[C@]23c4c5ccc(O)c4O[C@H]2c2[nH]c4c(c2C[C@@]3(O)[C@H]1C5)C[C@@]1(O)[C@H]2Cc3ccc(O)c5c3[C@@]1(CCN2CC1CC1)[C@H]4O5`, for which the Ratio in experiment [1] was found to be 11.8; in experiment [2], 2.2; in experiment [3], 5.4; in [5] it was 8.4; in experiment [6], 1.4. In experiment [4], this compound showed a Ke of 9.3 nM.

`NCCN1CC[C@]23c4c5ccc(O)c4O[C@H]2c2[nH]c4c(c2C[C@@]3(O)[C@H]1C5)C[C@@]1(O)[C@H]2Cc3ccc(O)c5c3[C@@]1(CCN2CC1CC1)[C@H]4O5`: the Ratio came out at 20 in experiment [7]; 14 in experiment [9]; 41 in [10]; 1.9 in experiment [11]; 1.6 in experiment [13]; 10 in experiment [15]. In addition, the Ratio in experiment [14] is 12.5. This compound had a Ke in experiment [8] of 5.1 nM. Besides, the figures for the Ki (at Mu-type opioid receptor; in [12]) were 46 nM and 3.4 nM, respectively.

Turning to `CCCCN1CC[C@]23c4c5ccc(O)c4O[C@H]2c2[nH]c4c(c2C[C@@]3(O)[C@H]1C5)C[C@@]1(O)[C@H]2Cc3ccc(O)c5c3[C@@]1(CCN2CC1CC1)[C@H]4O5`, the Ratio came to 61 in experiment [7], 1820 in [9], 1.9 in [11] and 1.8 in experiment [13]. In addition, the Ke in experiment [8] stood at 1.7 nM. The Ki on Mu-type opioid receptor came out at 73 nM; in experiment [12], 0.04 nM.
